Bioassay records: PubChem BioAssay, Johns Hopkins Ion Channel Center
In the library only some 3.7% were active in any assay of this set; here they are far more common.
KCNQ1 block: inhibitors of human KCNQ1 potassium channel | B-score at 10 µM | hit rate 1.3% among 310,000 | CHO-K1 KCNQ1, FluxOR thallium flux fluorescence; active compounds read high | P51787;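 active = compounds whose thallium flux B-score, printed positive for inhibition, exceeds three library SD while starting fluorescence stays within three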;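 note: channel opened by potassium depolarization with thallium stimulus after 20 min compound exposure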
Kir21 inh: Kir2.1 (mouse) channel inhibition | P35561 | HEK293-Kir2.1, FluxOR thallium flux fluorescence; active compounds read low | B-score at 10 µM | hit rate 0.85% among 310,000 | AID 1672;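 active = fluorescence ratio B-score at or below minus 3 SD of library scores, with starting-brightness B-score within 2 SD, cut at about -4.2 in these data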;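 note: channel flux triggered by added potassium and thallium sulfate stimulus; B-score of peak minus minimum fluorescence over baseline after thallium stimulus; more negative B-score means stronger Kir2.1 block with less thallium influx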
KCNK9 block: inhibitors of human KCNK9 two-pore domain potassium channel. Q9NPC2. HEK293 KCNK9, FluxOR thallium flux fluorescence; active compounds read low. B-score at 10 µM. hit rate 1.2% among 310,000;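 active = ratio B-score over 3 SD below the library mean, with starting fluorescence within 5 SD of its mean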;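 note: negative B-score means less thallium flux so channel inhibition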
KCNK3 block: human KCNK3 channel inhibition, primary screen; B-score at 10 µM; hit rate 0.84% among 340,000; CHO-KCNK3 thallium flux, FluxOR fluorescence; active compounds read low;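 active = B-score under library mean minus 4 SD, starting fluorescence ratio at most library mean plus 5 SD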;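 note: more negative B-score means stronger inhibition of thallium flux through KCNK3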
hERG protect: compounds protecting human hERG from proarrhythmic drug block | CHO-hERG, FluxOR thallium flux, dofetilide IC70 present | activation (rescue from dofetilide block), less the hit threshold, % at 10 µM | hit rate 0.51% among 310,000 | AID 1511;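 active = activation above the mean of controls blocked by dofetilide plus 5 SD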;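 note: thallium influx through hERG after potassium depolarization seen as dye fluorescence rise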
KCNQ1 pot: human KCNQ1 channel potentiation or activation | P51787 | CHO-K1 KCNQ1, thallium flux FluxOR fluorescence; active compounds read high | B-score at 10 µM | hit rate 0.35% among 310,000;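 active = fluorescence ratio B-score, a plate-corrected score, at least three library SD, with initial intensity B-score within 5 SD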
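System: Stable KCNQ1 CHO-K1 line | Incubation: 90 min dye loading and 20 min compound exposure, both at room temperature | Measure: Ratio B score | Medium: Assay buffer for compound exposure, DMSO matched across wells | Compound dosing: Single-concentration screen | Probe or stimulus: K+/Tl+ depolarizing stimulus | Measured by: Kinetic FluxOR fluorescence, 10 s baseline plus 110 s post-stimulus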
KCNK9 block conf: confirmation of human KCNK9 potassium channel inhibitors. AID 492992. shares compounds with KCNK9 block. inhibition, % at 10 µM. HEK293 KCNK9 cells, FluxOR thallium flux fluorescence. hit rate 43% among 4,900;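 active = thallium signal inhibited by more than 5 SD of the compound-free buffer control wells, on both duplicate plates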;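 note: 0% = assay buffer control wells without compound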
Kir21 sel: mouse Kir2.1 off-target activity of KCNK9 modulators | AID 492993 | Kir2.1 cells, FluxOR thallium flux fluorescence | inhibition, % at 10 µM | shares compounds with KCNK9 block | hit rate 4% among 4,900;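 active = thallium signal drop more than 5 SD beyond the mean of the no-compound control wells, seen in both duplicate plates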;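 note: signal is fluorescence rise after thallium addition divided by baseline fluorescence; plate controls were assay buffer only for no effect and full block by chlorpromazine control for full effect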
KCNK9 uninduced: second counter-screen for KCNK9 modulators: effect in non-induced cells; shares compounds with KCNK9 block; hit rate 40% among 4,900; non-induced KCNK9-HEK293, FluxOR thallium flux; inhibition, % at 10 µM;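 active = thallium signal drop beyond 5 SD of the untreated control mean, on both duplicate plates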;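 note: plate controls were buffer only IC0 wells for no effect and SID17386958 at its maximal inhibitory level for full effect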
* = called active by the depositor; i = inactive; . = not tested or not shown.

SMILES | KCNQ1 block | Kir21 inh | KCNK9 block | KCNK3 block | hERG protect | KCNQ1 pot | KCNK9 block conf | Kir21 sel | KCNK9 uninduced
O=C(O)c1ccc(N=Nc2c(O)[nH]c3ccccc23)cc1 | i | 0 | i | i | -17 | i | . | . | .
CCOC(=O)C1CCCN(Cc2cc(Br)c(OC)cc2OC)C1 (stereo not given) | i | -0.74 | i | i | -12 | i | i | i | i
Fc1ccccc1Cc1noc(CN2CCN(Cc3ccc4c(c3)OCO4)CC2)n1 | i | 0.44 | i | i | -14 | i | . | . | .
c1ccc(OCCN2CCN(Cc3nc(-c4ccc5c(c4)OCO5)no3)CC2)cc1 | i | -0.45 | i | i | -6 | i | i | i | i
CC1CN(S(=O)(=O)c2cccc(C(=O)NCc3ccccn3)c2)CC(C)O1 (stereo not given) | . | . | . | i | . | . | . | . | .
CC(C)c1ccc(NC(=O)C(=O)C2C(=O)Nc3ccccc32)cc1 (stereo not given) | i | -0.27 | i | i | -7 | i | . | . | .
NC(=O)c1ccc(Oc2ccc3c(c2)CCC3)c([N+](=O)[O-])c1 | i | 0.91 | i | i | -10 | i | i | i | i
Cc1ccc(Nc2nc(-c3ccccc3)cs2)nc1 | i | 0.9 | i | i | -5 | i | . | . | .
COc1ccc(C(=O)C2CCCN(C(=O)CCc3ccccn3)C2)c(C)c1 (stereo not given) | i | -1.4 | i | i | -8 | i | i | i | i
Cc1ccnc(N2CCN(C(=O)CSc3nc4ccccc4nc3N3CCC(C)CC3)CC2)c1 | i | 0.2 | i | i | -14 | i | i | i | i
CCN(CC)C(=O)CSc1nc2ccccc2c(=O)n1CC | i | 0.52 | i | i | -10 | i | . | . | .
CCOC(=O)N1CCC(NC(=O)CSCc2nc(-c3ccc(OCC)cc3)oc2C)CC1 | i | 0.54 | i | i | -7 | i | . | . | .
Cc1ccc(C)c(N=C2CCCN2Cc2ccccc2)c1C#N | i | -3.2 | -8.9* | i | -13 | i | i | i | 36%*
COc1cccc(-n2cc(CN(C)Cc3nc(Cc4ccccc4)no3)cn2)c1 | i | 0.66 | i | i | -9 | i | i | i | i
O=C1C2CCCCC2C(=O)N1Cc1ccccc1 (stereo not given) | i | 0.6 | i | i | -4 | i | . | . | .
Cc1onc(-c2ccccc2)c1CNS(=O)(=O)c1ccc(F)cc1F | i | -4 | i | i | -11 | i | . | . | .
CCCCCCCCCCCCN1[C@@H](CC(=O)O)c2cc(C(F)(F)F)ccc2S1(=O)=O | i | 0.46 | i | i | -5 | i | i | i | i
CC(C)(C)OC(=O)NCC1CCC(C(=O)NC[C@H](CC(=O)O)c2ccc(Cl)cc2)CC1 (stereo not given in full) | i | -0.87 | i | i | -3 | i | . | . | .
CCCNC(=O)C12CCC(C)(c3nc4cc(C)c(C)cc4nc31)C2(C)C (stereo not given) | i | 0.04 | i | i | -8 | i | i | i | i
Cc1cc(C)c(S(=O)(=O)N2CCCOC2CNC(=O)C(=O)NCCc2c[nH]c3ccccc23)c(C)c1 (stereo not given) | i | 0.6 | i | i | -7 | i | . | . | .
N#Cc1ccccc1Sc1ccccc1C(=O)Nc1ccc2ccccc2c1 | i | -0.28 | i | i | -13 | i | . | . | .
c1ccc(C(c2ccccn2)c2ccccn2)cc1 | i | -0.75 | i | i | -1 | i | . | . | .
COc1ccc(C(=O)NC(=S)Nc2ccc(CN3CCOCC3)cc2)cc1Br | i | -0.18 | i | i | 1 | i | i | i | i
O=C(Nc1ccc(Cl)cn1)c1cccc2c(Br)cccc12 | i | -0.56 | -17* | i | -7 | i | 71%* | i | 42%*
CCCn1c(N)c(N(CCOC)C(=O)c2ccc([N+](=O)[O-])cc2Cl)c(=O)[nH]c1=O | i | -2.4 | i | i | -7 | i | . | . | .
SMILES | KCNQ1 block | Kir21 inh | KCNK9 block | KCNK3 block | hERG protect | KCNQ1 pot | KCNK9 block conf | Kir21 sel | KCNK9 uninduced
NS(=O)(=O)c1ccc(CNC(=O)Cn2nc(C(F)F)cc2C(F)F)cc1 | . | . | . | i | . | . | . | . | .
Cc1ccc(S(=O)(=O)NN2C(=O)/C(=C\c3ccc(Cl)cc3)SC2=S)cc1 | i | 1.7 | i | i | -2 | i | . | . | .
O=C(N/C(=C\c1ccccc1)C(=O)N1CCOCC1)c1ccccc1Cl | i | 0 | i | i | -12 | i | . | . | .
O=C(NNC(=O)c1ccncc1)Nc1ccc(Cl)cc1 | . | . | . | i | . | . | . | . | .
Cc1cccc(N2C(=O)C3CCC(c4ccccc4)CC3C2=O)c1 (stereo not given) | i | 0 | i | i | -1 | i | i | i | i
Cc1nc(N2CCN(c3ccccn3)CC2)c2c(C)c(C(=O)N3CCN(c4ccccc4F)CC3)sc2n1 | i | 1.3 | i | i | -11 | i | . | . | .
Cc1ccc(-c2nn(C(C)(C)C)c3ncnc(NS(=O)(=O)c4ccc([N+](=O)[O-])cc4)c23)cc1 | i | 0.85 | i | i | -11 | i | i | i | i
O=C(CCNc1cc(Cl)cc(Cl)c1)c1cccs1 | i | 2.8 | -8.7* | i | -17 | i | i | i | 38%*
Clc1ccc(C2[C@H]3CN(Cc4cccnc4)[C@H](c4ccccc4)C34CC2(c2ccccc2)C4)cn1 (stereo not given in full) | i | -1.1 | -9.8* | i | -6 | i | 30%* | i | 35%*
Cc1cc(C(=O)CCC(=O)N2CCN(c3ccccc3F)CC2)c(C)s1 | i | 0.42 | i | i | -26 | i | i | i | i
CCOc1ccccc1NC(=O)CSc1nc2ccccc2nc1N1CCCC1 | 6* | -0.09 | -8.6* | i | -16 | i | i | i | i
CCn1cnc2c1c(=O)n(Cc1nnc3n1-c1ccccc1SC3)c(=O)n2Cc1ccccc1 | i | -0.72 | i | i | -5 | i | i | i | i
CCS(=O)(=O)C1=NN2C(=N)/C(=C\c3ccc(OS(=O)(=O)c4ccccc4)cc3)C(=O)N=C2S1 | i | 1.5 | i | i | -20 | i | . | . | .
CCN1CCCc2cc(CN(CCN3CCOCC3)C(=S)Nc3cccc(Cl)c3)ccc21 | i | 0.08 | i | i | -13 | i | i | i | i
O=C(N/N=C\c1ccc(F)cc1)c1ccc(Cn2cc(Br)c([N+](=O)[O-])n2)o1 | i | 0.49 | -12* | i | -20 | i | 50%* | i | i
O=c1ccc(Cl)nn1-c1ccccc1 | i | 1.1 | i | i | -6 | i | . | . | .
